Measurements pooled from the literature.
Each line is one published result; the experiments were not run side by side.
Target: Activin receptor type-1-like (ACVRL1, Homo sapiens, UniProt P37023)

SMILES	read-out	technique	tested at	remaining binding [%]
COc1cnc(Nc2cccc(S(N)(=O)=O)c2)nc1N1CCN(c2ccccc2)C(=O)C1	binding	competition with immobilised ligand	1 µM	95
COc1cc(-c2cn(C3CCc4c(F)cccc4N(CC(F)(F)F)C3=O)nn2)ccc1-n1cnc(C)c1 (stereo not shown)	cell-free assay	competition with immobilised ligand	1 µM	100
CN(C)c1nccc(-c2cnc3ncccn23)n1	binding		1 µM	100
O=C(NCCCN1CCOCC1)c1ccc(Nc2ncc(Cl)c(-c3ccc(Cl)s3)n2)cc1	binding	competition with immobilised ligand	1 µM	100
F[C@@H]1CCN(c2nccc(-c3cnn4ncccc34)n2)C1	binding		1 µM	88
Cc1cnc(Nc2ccc(C(=O)N3CCC(N4CCCC4)CC3)cc2)nc1-c1cc2ccccc2s1	binding	competition with immobilised ligand	1 µM	100
N[C@@H]1CCN(c2nccc(-c3cnn4ncccc34)n2)C1	binding		1 µM	100
NS(=O)(=O)c1cc(NC(=O)C2(c3ccccc3Cl)CC2)ccc1Oc1cccc(Cl)c1	binding	competition with immobilised ligand	1 µM	45
c1cnn2ncc(-c3ccnc(N4CCC45COC5)n3)c2c1	binding		1 µM	100
Cc1cc(C)c(-n2ccn3nc(-c4cccnc4)cc23)cc1NC(=O)c1cc(C#N)cc(S(F)(F)(F)(F)F)c1	binding	competition with immobilised ligand	0.1 µM	78.9
CNC(=O)[C@@H]1CC[C@@H](n2c(-c3ccc4cnccc4c3)nc3ccc(C(=O)NCc4cccc(C(N)=O)c4)cc32)C1	binding	competition with immobilised ligand	1 µM	68
CS(=O)(=O)c1cc(C2(NC(=O)c3cncc4c3cnn4-c3ccc(F)cc3)CC2)ccn1	cell-free assay	competition with immobilised ligand	1 µM	100
Cc1cnn2ncc(-c3ccnc(N(C)C)n3)c2c1	binding		1 µM	91
Nc1ncc2c(n1)-c1c([nH]c3ccc(C#CC4CC4)cc13)CCCC2	binding	competition with immobilised ligand	1 µM	100
CN(C)c1nccc(-c2cnn3ncccc23)n1	binding		1 µM	100
C=CC(=O)N1CCC(C(=O)NCC(=O)N2CCN(c3nc(-c4cnc(N)nc4C(F)F)nc(N4CCOCC4)n3)CC2)CC1	binding	competition with immobilised ligand	1 µM	92
FC(F)(F)c1ccc2c(c1)nc(-c1cccnc1)n2C1CC1	cell-free assay	competition with immobilised ligand	1 µM	100
c1cncc(-c2cccc(Nc3nccc(NC4CCCCC4)n3)c2)c1	binding	competition with immobilised ligand	10 µM	52
CCOCCn1cc(C(=O)Nc2ccc(-n3nc(-c4cccnc4)cc3C(F)(F)F)cn2)ccc1=O	cell-free assay	competition with immobilised ligand	1 µM	100
O=C(c1ccc(Nc2ncc(Cl)c(-c3cc4ccccc4s3)n2)cc1)N1CCC(N2CCCC2)CC1	binding	competition with immobilised ligand	1 µM	100
CC(=O)N1CCC(c2ccc(C(=O)NC3=NCCN3)cc2C(F)(F)F)CC1	binding	competition with immobilised ligand	1 µM	100
O=C(Nc1c[nH]nc1C(=O)NC1CCNCC1)c1cc(F)cc(F)c1	binding	competition with immobilised ligand	1 µM	94
